The results in this text go back to ChEMBL document CHEMBL4699451, “Discovery of BIIB068: A Selective, Potent, Reversible Bruton's Tyrosine Kinase Inhibitor as an Orally Efficacious Agent for Autoimmune Diseases” (J Med Chem, 2020).

Usually fraction unbound stands for the share of the substance not bound to proteins or other matrix. Usually IC50 stands for the concentration that inhibits the measured activity by half. The term bioavailability denotes the share of a dose that reaches the circulation, judged against a reference dose that is usually intravenous. Read a low bioavailability as little systemic uptake. A word on the logD: it is lipophilicity at a set pH, counting ionised and neutral species.

SMILES strings stand for the structures. Values after ≈ are worked out from the molar mass of the structure shown.

T1 sequence (Q06187 whole entry): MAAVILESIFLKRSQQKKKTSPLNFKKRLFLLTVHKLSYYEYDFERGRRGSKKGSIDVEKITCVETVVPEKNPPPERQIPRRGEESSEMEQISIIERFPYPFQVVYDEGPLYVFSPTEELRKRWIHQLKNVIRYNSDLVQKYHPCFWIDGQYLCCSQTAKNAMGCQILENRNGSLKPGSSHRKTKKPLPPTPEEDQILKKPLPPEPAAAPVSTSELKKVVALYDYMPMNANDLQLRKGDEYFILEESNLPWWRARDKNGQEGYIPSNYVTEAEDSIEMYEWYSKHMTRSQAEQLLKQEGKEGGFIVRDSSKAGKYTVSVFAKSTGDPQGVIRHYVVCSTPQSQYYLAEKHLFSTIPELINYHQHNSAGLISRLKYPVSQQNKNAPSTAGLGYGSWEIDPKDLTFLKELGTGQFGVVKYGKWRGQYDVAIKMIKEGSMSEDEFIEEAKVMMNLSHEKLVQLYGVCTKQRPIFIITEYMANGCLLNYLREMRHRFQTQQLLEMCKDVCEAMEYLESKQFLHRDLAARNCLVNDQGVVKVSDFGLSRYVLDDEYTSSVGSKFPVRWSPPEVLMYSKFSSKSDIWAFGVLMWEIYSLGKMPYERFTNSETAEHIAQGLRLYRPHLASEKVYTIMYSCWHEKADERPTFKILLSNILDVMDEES
Chain of Receptor-type tyrosine-protein kinase FLT3 (Homo sapiens) (P36888 whole entry, the tested form may be a part): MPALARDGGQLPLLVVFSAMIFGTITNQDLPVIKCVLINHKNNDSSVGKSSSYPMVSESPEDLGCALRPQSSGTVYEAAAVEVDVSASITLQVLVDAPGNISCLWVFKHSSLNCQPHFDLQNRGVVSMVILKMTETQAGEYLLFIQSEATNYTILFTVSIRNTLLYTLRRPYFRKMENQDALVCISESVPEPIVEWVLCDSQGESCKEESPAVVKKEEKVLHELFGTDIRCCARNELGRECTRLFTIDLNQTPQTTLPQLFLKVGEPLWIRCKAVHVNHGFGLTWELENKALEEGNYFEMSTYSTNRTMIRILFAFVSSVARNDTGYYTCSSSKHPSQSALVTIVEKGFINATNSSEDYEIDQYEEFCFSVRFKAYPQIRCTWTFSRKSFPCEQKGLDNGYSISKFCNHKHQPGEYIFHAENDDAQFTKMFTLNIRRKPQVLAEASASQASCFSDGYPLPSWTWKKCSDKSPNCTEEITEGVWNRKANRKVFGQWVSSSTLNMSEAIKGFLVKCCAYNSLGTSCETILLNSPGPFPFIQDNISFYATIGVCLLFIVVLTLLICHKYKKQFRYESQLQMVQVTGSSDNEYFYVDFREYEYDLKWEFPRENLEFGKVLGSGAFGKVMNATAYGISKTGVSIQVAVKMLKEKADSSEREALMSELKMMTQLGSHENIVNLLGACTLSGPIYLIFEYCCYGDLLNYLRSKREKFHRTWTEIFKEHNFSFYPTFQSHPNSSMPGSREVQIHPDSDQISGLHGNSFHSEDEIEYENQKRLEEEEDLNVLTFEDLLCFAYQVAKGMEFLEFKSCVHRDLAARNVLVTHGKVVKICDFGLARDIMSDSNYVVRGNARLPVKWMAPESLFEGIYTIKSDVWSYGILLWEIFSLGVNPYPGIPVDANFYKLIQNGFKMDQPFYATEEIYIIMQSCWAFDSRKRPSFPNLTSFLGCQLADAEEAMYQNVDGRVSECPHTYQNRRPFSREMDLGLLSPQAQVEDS
Chain of Platelet-derived growth factor receptor beta (Homo sapiens) (P09619 whole entry, the tested form may be a part): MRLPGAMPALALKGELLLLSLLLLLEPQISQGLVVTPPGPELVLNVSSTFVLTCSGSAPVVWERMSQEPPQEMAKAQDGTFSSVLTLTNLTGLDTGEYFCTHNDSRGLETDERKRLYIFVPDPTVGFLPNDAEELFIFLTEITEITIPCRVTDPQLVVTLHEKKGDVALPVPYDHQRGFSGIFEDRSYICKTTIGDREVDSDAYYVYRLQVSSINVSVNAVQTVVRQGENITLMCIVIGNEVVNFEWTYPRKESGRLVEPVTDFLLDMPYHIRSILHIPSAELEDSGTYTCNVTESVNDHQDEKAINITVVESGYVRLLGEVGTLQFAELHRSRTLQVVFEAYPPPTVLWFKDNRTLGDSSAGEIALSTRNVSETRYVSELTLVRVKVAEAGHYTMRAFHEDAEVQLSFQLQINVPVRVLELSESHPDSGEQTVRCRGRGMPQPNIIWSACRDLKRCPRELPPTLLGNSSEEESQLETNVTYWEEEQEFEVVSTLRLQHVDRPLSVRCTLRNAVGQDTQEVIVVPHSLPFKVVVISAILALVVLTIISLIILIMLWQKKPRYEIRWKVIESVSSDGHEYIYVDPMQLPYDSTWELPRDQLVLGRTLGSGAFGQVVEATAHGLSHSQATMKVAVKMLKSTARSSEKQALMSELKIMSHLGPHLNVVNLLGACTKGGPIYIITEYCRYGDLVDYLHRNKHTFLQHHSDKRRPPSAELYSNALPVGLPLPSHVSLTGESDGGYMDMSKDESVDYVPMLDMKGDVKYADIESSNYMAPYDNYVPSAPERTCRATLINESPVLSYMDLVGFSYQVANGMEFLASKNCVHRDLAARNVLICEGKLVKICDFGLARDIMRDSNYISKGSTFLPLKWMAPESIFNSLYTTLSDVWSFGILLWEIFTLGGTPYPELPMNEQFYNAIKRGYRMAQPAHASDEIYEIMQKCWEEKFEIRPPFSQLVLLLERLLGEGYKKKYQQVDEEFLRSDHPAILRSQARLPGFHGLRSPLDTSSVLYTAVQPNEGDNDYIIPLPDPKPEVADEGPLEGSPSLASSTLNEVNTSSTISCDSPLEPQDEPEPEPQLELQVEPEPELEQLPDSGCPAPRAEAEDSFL

Test system in the first series: not listed separately
Nature of the series: Clearance in Sprague-Dawley rat at 1 mg/kg, iv relative to hepatic blood flow. It is filed as ADME, organism-based. The note with it: in vivo.
With `Cc1cc(-c2ccnc(N)n2)ccc1CNC(=O)c1cnc(C(C)(C)C)s1`, the CL worked out at 11%.

For `Cc1cc(-c2ccnc(Nc3cnn(C)c3)n2)ccc1CNC(=O)N1CC(CC(C)C)C1`, the CL was 17%.

With `Cc1cc(-c2ncnc3[nH]ccc23)ccc1CNC(=O)c1ccc(C(C)(C)C)cc1`, the CL is on record as greater than 90%.

In turn, `Cc1cc(-c2ccnc(Nc3cnn(C)c3)n2)ccc1CNC(=O)C1CCC(C(C)(C)C)C1` (configuration not stated) gave a CL of 31%.

Consider `Cc1cc(-c2ccnc(Nc3cnn(C)c3)n2)ccc1CNC(=O)c1cnc(C(C)(C)C)s1`, for which the CL was 6%.

Test system in another series: not listed separately
Nature of the series: Protein binding in human plasma assessed as unbound fraction at 2 uM by rapid equilibrium dialysis method. Type of series: ADME, cell-free.
Conditions: not given
The essentials:
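Unbound fraction in human plasma determined by rapid equilibrium dialysis at 2 µM compound.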
(In equilibrium dialysis only unbound substance equilibrates across the membrane.)
As for `Cc1cc(-c2ccnc(N)n2)ccc1CNC(=O)c1cnc(C(C)(C)C)s1`, the fraction unbound at 2 µM was less than 0.01.

Consider `Cc1cc(-c2ccnc(Nc3cnn(C)c3)n2)ccc1CNC(=O)N1CC(CC(C)C)C1`, for which the fraction unbound at 2 µM came out at 0.009.

For the compound `Cc1cc(-c2ccnc(Nc3cnn(C)c3)n2)ccc1CNC(=O)C1CCC(C(C)(C)C)C1` (configuration not stated), the fraction unbound at 2 µM is 0.0007.

Regarding `Cc1cc(-c2ccnc(Nc3cnn(C)c3)n2)ccc1CNC(=O)c1cnc(C(C)(C)C)s1`, the fraction unbound at 2 µM turned out to be 0.003.

The next series has as its target T1, Tyrosine-protein kinase BTK (Homo sapiens, UniProt Q06187). Briefly: Inhibition of BTK in human whole blood assessed as reduction in BTK phosphorylation measured after 30 mins by phosphotyrosine detection method.
Conditions: not given
It is filed as tissue-based.
As to `Cc1cc(-c2ccnc(Nc3cnn(C)c3)n2)ccc1CNC(=O)N1CC(CC(C)C)C1`, the IC50 was 650 nM and the fIC50 is 5.9 nM.

`Cc1cc(-c2ncnc3[nH]ccc23)ccc1CNC(=O)c1ccc(C(C)(C)C)cc1`: the IC50 was 7800 nM.

Take `Cc1cc(-c2ccnc(Nc3cnn(C)c3)n2)ccc1CNC(=O)C1CCC(C(C)(C)C)C1` (configuration not stated): the IC50 is greater than 10000 nM and the fIC50 came out at 7 nM.

For the compound `Cc1cc(-c2ccnc(Nc3cnn(C)c3)n2)ccc1CNC(=O)c1cnc(C(C)(C)C)s1`, the IC50 was found to be 430 nM and the fIC50 was 1.3 nM.

The target of a further series is Mast/stem cell growth factor receptor Kit (Homo sapiens) (UniProt P10721). Briefly: Binding affinity to wild-type human partial length KIT (I571 to D952 residues) expressed in bacterial expression system at 10 uM by Kinomescan method relative to control.
Chain of Mast/stem cell growth factor receptor Kit (Homo sapiens) (P10721 whole entry, the tested form may be a part): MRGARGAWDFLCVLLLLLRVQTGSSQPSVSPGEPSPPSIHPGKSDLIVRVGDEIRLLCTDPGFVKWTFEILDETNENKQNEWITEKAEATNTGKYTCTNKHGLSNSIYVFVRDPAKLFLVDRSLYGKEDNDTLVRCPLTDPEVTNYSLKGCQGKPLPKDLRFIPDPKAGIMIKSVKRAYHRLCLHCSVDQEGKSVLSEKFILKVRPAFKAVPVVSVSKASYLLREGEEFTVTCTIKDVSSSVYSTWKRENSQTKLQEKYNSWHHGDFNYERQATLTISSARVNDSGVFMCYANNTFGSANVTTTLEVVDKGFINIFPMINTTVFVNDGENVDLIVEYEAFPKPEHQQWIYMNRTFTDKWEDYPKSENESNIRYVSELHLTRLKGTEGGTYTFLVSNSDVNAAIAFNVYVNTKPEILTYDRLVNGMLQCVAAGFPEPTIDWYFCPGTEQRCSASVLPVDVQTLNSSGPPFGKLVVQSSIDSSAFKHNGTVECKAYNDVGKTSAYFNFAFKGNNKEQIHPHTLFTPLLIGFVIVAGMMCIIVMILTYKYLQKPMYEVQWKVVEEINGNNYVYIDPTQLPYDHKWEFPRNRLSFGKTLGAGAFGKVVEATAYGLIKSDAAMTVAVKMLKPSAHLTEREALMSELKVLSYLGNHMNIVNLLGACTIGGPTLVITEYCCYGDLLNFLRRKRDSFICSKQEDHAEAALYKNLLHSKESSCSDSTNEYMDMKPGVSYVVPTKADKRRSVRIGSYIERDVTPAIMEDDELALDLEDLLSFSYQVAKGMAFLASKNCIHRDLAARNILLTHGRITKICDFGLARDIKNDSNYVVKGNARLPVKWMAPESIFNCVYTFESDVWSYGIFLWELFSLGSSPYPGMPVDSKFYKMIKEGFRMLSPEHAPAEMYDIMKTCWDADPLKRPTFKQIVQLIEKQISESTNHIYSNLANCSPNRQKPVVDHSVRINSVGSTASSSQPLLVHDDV
Conditions: not given
For the compound `Cc1cc(-c2ncnc3[nH]ccc23)ccc1CNC(=O)c1ccc(C(C)(C)C)cc1`, the Activity is greater than 80%.

The target of the next series is T2, Mitogen-activated protein kinase kinase kinase 19 (Homo sapiens) (UniProt Q56UN5).
T2 sequence (whole entry): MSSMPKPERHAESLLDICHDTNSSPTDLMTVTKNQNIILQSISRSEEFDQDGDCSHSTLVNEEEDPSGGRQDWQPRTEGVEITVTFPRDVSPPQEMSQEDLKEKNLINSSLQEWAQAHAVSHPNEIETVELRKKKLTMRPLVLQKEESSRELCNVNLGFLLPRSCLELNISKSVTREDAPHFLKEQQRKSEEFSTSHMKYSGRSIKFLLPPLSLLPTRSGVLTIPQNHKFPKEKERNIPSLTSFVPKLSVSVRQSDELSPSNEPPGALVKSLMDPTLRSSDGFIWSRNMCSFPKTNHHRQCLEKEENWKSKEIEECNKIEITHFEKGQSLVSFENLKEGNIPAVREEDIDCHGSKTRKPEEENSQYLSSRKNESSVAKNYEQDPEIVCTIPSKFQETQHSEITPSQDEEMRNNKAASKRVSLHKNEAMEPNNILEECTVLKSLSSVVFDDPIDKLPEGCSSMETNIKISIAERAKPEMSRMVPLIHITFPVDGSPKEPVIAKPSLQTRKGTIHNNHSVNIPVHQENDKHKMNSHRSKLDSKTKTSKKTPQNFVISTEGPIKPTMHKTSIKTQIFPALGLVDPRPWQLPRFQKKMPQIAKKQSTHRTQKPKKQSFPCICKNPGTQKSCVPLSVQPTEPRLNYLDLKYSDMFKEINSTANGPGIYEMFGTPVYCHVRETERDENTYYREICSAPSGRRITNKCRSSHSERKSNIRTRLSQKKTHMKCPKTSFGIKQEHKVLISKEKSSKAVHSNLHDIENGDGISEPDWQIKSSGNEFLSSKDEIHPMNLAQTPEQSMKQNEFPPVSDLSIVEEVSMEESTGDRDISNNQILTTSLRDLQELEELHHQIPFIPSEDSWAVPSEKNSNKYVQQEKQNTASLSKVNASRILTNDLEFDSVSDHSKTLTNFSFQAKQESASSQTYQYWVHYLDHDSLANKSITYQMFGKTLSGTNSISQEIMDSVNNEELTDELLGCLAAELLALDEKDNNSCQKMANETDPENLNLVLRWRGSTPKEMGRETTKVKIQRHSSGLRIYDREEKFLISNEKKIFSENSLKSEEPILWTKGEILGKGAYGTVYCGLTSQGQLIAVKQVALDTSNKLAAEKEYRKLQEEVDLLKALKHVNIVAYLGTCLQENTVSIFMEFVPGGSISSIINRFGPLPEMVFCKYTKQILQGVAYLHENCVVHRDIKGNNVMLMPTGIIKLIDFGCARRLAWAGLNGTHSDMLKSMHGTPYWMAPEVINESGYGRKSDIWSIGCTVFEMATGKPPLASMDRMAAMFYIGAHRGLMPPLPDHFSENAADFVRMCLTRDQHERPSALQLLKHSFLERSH
Nature of the series: Binding affinity to wild-type human partial length YSK4 (T1019 to H1328 residues) expressed in mammalian expression system at 10 uM by Kinomescan method relative to control.
Conditions: not given
`Cc1cc(-c2ncnc3[nH]ccc23)ccc1CNC(=O)c1ccc(C(C)(C)C)cc1` had an Activity greater than 80%.

Test system in a further series: not listed separately
Briefly: Kinetic solubility of compound at pH 1.5 by shake flask method. Type of series: physicochemical. The note with it: buffer, read-out: Kinetic_solubility.
With `Cc1cc(-c2ccnc(Nc3cnn(C)c3)n2)ccc1CNC(=O)N1CC(CC(C)C)C1`, the solubility kinetic is less than 10 µg/mL.

Take `Cc1cc(-c2ccnc(Nc3cnn(C)c3)n2)ccc1CNC(=O)C1CCC(C(C)(C)C)C1` (configuration not stated): the solubility kinetic is less than 10 µg/mL.

In the case of `Cc1cc(-c2ccnc(Nc3cnn(C)c3)n2)ccc1CNC(=O)c1cnc(C(C)(C)C)s1`, the solubility kinetic was less than 10 µg/mL.

The next series deals with T1, Tyrosine-protein kinase BTK. Nature of the series: Inhibition of recombinant human full-length N-terminal His6-tagged BTK expressed in baculovirus infected Sf21 insect cells using fluorescein-labeled polyGAT peptide substrate measured after 30 mins by TR-FRET assay.
Conditions: not given
Turning to `Cc1cc(-c2ccnc(N)n2)ccc1CNC(=O)c1cnc(C(C)(C)C)s1`, the IC50 came out at 6 nM.

With `Cc1cc(-c2ccnc(Nc3cnn(C)c3)n2)ccc1CNC(=O)N1CC(CC(C)C)C1`, the IC50 is 0.4 nM.

Regarding `Cc1cc(-c2ncnc3[nH]ccc23)ccc1CNC(=O)c1ccc(C(C)(C)C)cc1`, the IC50 was determined as 5 nM.

Turning to `Cc1cc(-c2ccnc(Nc3cnn(C)c3)n2)ccc1CNC(=O)C1CCC(C(C)(C)C)C1` (configuration not stated), the IC50 stood at 2 nM.

For the compound `Cc1cc(-c2ccnc(Nc3cnn(C)c3)n2)ccc1CNC(=O)c1cnc(C(C)(C)C)s1`, the IC50 is 0.2 nM.

Test system in another series: not listed separately
Briefly: Clearance in human liver microsomes relative to hepatic blood flow. Type of series: ADME, Microsome. The note with it: read-out: CLH.
For `Cc1cc(-c2ccnc(N)n2)ccc1CNC(=O)c1cnc(C(C)(C)C)s1`, the hepatic extraction ratio was 0.56.

For `Cc1cc(-c2ccnc(Nc3cnn(C)c3)n2)ccc1CNC(=O)N1CC(CC(C)C)C1`, the hepatic extraction ratio was found to be 0.08.

In the case of `Cc1cc(-c2ccnc(Nc3cnn(C)c3)n2)ccc1CNC(=O)C1CCC(C(C)(C)C)C1` (configuration not stated), the hepatic extraction ratio was found to be 0.14.

In the case of `Cc1cc(-c2ccnc(Nc3cnn(C)c3)n2)ccc1CNC(=O)c1cnc(C(C)(C)C)s1`, the hepatic extraction ratio came out at 0.02.

The next series addresses Receptor-type tyrosine-protein kinase FLT3 (Homo sapiens) (UniProt P36888). Nature of the series: Binding affinity to wild-type human partial length FLT3 (V592 to Y969 residues) expressed in bacterial expression system at 10 uM by Kinomescan method relative to control.
Conditions: not given
The compound `Cc1cc(-c2ncnc3[nH]ccc23)ccc1CNC(=O)c1ccc(C(C)(C)C)cc1` yielded an Activity greater than 80%.

Test system in another series: not listed separately
Nature of the series: Oral bioavailability in Sprague-Dawley rat. It is filed as ADME, organism-based. The note with it: in vivo. Put shortly:
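Oral dosing in rats; vehicle 0.1% CMC/0.2% Tween-80.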
`Cc1cc(-c2ccnc(Nc3cnn(C)c3)n2)ccc1CNC(=O)c1cnc(C(C)(C)C)s1` showed a bioavailability of 24%.

Test system in a further series: not listed separately
Briefly: Clearance in rat liver microsomes relative to hepatic blood flow. Type of series: ADME, Microsome. The settings on record: read-out: CLH.
On to `Cc1cc(-c2ccnc(N)n2)ccc1CNC(=O)c1cnc(C(C)(C)C)s1`, for which the hepatic extraction ratio is 0.65.

On to `Cc1cc(-c2ccnc(Nc3cnn(C)c3)n2)ccc1CNC(=O)N1CC(CC(C)C)C1`, for which the hepatic extraction ratio was 0.01.

Consider `Cc1cc(-c2ccnc(Nc3cnn(C)c3)n2)ccc1CNC(=O)C1CCC(C(C)(C)C)C1` (configuration not stated), for which the hepatic extraction ratio was 0.03.

Turning to `Cc1cc(-c2ccnc(Nc3cnn(C)c3)n2)ccc1CNC(=O)c1cnc(C(C)(C)C)s1`, the hepatic extraction ratio was found to be 0.01.

Test system in another series: not listed separately
Briefly: Lipophilicity, log D of compound by UV-HPLC method.
Conditions: not given
Type of series: physicochemical.
`Cc1cc(-c2ccnc(N)n2)ccc1CNC(=O)c1cnc(C(C)(C)C)s1` returned a logD of 4.04.

Regarding `Cc1cc(-c2ccnc(Nc3cnn(C)c3)n2)ccc1CNC(=O)N1CC(CC(C)C)C1`, the logD came to 3.34.

In turn, `Cc1cc(-c2ncnc3[nH]ccc23)ccc1CNC(=O)c1ccc(C(C)(C)C)cc1` returned a logD of 5.18.

With `Cc1cc(-c2ccnc(Nc3cnn(C)c3)n2)ccc1CNC(=O)C1CCC(C(C)(C)C)C1` (configuration not stated), the logD turned out to be 4.58.

Take `Cc1cc(-c2ccnc(Nc3cnn(C)c3)n2)ccc1CNC(=O)c1cnc(C(C)(C)C)s1`: the logD worked out at 4.76.

Another series addresses Platelet-derived growth factor receptor beta (Homo sapiens) (UniProt P09619). Briefly: Binding affinity to wild-type human partial length PDGFRB (V582 to Y1009 residues) expressed in bacterial expression system at 10 uM by Kinomescan method relative to control.
Conditions: not given
Consider `Cc1cc(-c2ncnc3[nH]ccc23)ccc1CNC(=O)c1ccc(C(C)(C)C)cc1`, for which the Activity was greater than 80%.

Test system in the next series: not listed separately
Briefly: Kinetic solubility of compound at pH 6.8 by shake flask method. It is filed as physicochemical. The note with it: buffer, read-out: Kinetic_solubility.
For `Cc1cc(-c2ccnc(N)n2)ccc1CNC(=O)c1cnc(C(C)(C)C)s1`, the solubility kinetic was 13 µg/mL (≈ 34.1 µM).

On to `Cc1cc(-c2ccnc(Nc3cnn(C)c3)n2)ccc1CNC(=O)N1CC(CC(C)C)C1`, for which the solubility kinetic was less than 10 µg/mL.

For the compound `Cc1cc(-c2ncnc3[nH]ccc23)ccc1CNC(=O)c1ccc(C(C)(C)C)cc1`, the solubility kinetic is less than 1 µg/mL.

Regarding `Cc1cc(-c2ccnc(Nc3cnn(C)c3)n2)ccc1CNC(=O)C1CCC(C(C)(C)C)C1` (configuration not stated), the solubility kinetic is less than 10 µg/mL.

For `Cc1cc(-c2ccnc(Nc3cnn(C)c3)n2)ccc1CNC(=O)c1cnc(C(C)(C)C)s1`, the solubility kinetic came out at 2.7 µg/mL (≈ 5.85 µM).
